Bioassay records deposited in PubChem by several laboratories.
This is a sample that favours compounds with a hit; in the whole collection about 1.1% have one here.
FXIa inh – human FXIa protease inhibitors, primary screen, biochemical, 1536-well. Coagulation factor XI (Homo sapiens), P03951. purified FXIa, Boc-Glu-Ala-Arg-AMC fluorogenic substrate. inhibition, % at 5 µM. hit rate 0.14% among 220,000;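 active = inhibition of at least 40%; inactive = inhibition below 40%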;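 note: fluorescence of freed AMC excited at 355 nm; 0% = enzyme without compound and 100% = no enzyme blank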
FXIIa inh – human FXIIa protease inhibitors, primary screen, biochemical, 1536-well. purified FXIIa, Boc-QGR-AMC fluorogenic substrate, 2 h. hit rate 0.3% among 220,000. inhibition, % at 5 µM. Coagulation factor XII (Homo sapiens), P00748; in the data active = inhibition above about 40%;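 note: 0% = enzyme with no compound and 100% = blank without enzyme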
Thrombin inh – human alpha-thrombin inhibitors, primary screen, counter-screen for coagulation protease inhibitor project, biochemical, 1536-well, fluorogenic AMC substrate; Prothrombin (Homo sapiens), P00734; Boc-VPR-AMC fluorogenic substrate cleavage; inhibition, % at 5 µM; hit rate 0.26% among 220,000; AID 1046, 2008;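 active = inhibition at or above 40%; inactive = inhibition below 40%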;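 note: 0% = enzyme with no compound and 100% = wells without enzyme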
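Test system: human alpha-thrombin; medium: pH 7.5 Tris-saline with Tween 20; times: reaction at room temperature; signal: AMC fluorescence at 355 nm excitation and 460 nm emission; also added: Boc-VPR-AMC substrate, 15 µM final; dosing: one concentration per compound, 5 µM, with 0.2% DMSO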
Furin inh – human furin inhibitors, primary screen, biochemical, fluorescence intensity | P09958 | purified furin, fluorogenic substrate cleavage | inhibition, % at 20 µM or 30 µM | hit rate 0.061% among 220,000; in the data active = inhibition above about 25%
KLK5 inh – human KLK5 protease inhibitors, primary screen, biochemical, 1536-well; hit rate 0.59% among 210,000; recombinant hK5, fluorogenic AMC substrate cleavage; Kallikrein-5 (Homo sapiens), Q9Y337; inhibition, % at 5 µM;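 active = inhibition of 40% or more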;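 note: 0% = enzyme controls without compound and 100% = no-enzyme blanks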
Target sequence (Q9Y337 67-293 limits assumed): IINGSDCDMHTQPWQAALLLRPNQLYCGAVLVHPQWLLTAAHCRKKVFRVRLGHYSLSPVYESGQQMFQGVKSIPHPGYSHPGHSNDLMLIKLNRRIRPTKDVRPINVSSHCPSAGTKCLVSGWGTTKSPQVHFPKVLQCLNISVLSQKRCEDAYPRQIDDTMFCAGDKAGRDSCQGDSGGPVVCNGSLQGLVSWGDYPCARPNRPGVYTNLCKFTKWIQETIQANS
* marks the source's active call; other numbers are inactive results; . = no result given.

SMILES	FXIa inh	FXIIa inh	Thrombin inh	Furin inh	KLK5 inh
CCCSc1nnc(NC(=O)Nc2ccc(C)cc2)s1	-5	-1	-8	-11	52*
CCn1c(CSCc2ccc(Cl)cc2)nnc1SCC(=O)Nc1cccc(C(=O)O)c1	3	9	-2	-13	.
CCn1c(SCC(=O)N2CCN(c3ccccc3)CC2)nnc1-c1cc2cc(Cl)ccc2o1	18	47*	16	-18	0
COc1cc(N2CCCC2)c(OC)cc1/C=C(/C#N)c1ccc(F)cc1	11	19	1	-11	-9
COc1ccc(-c2c(C)n([O-])c3c([n+]2=O)CCCC3)cc1OC	-6	2	-13	-23	-4
CCOC(=O)/C(=C\c1ccc(OC(F)F)cc1)C1=Nn2c(nnc2-c2ccc(Cl)cc2)SC1	8	13	1	1	-17
O=C(NNC(=S)Nc1ccccc1)C1CCCCC1	0	1	5	-19	-24
Cn1c(SCC(=O)N2c3ccccc3CCc3ccccc32)nnc1-c1cc2ccccc2cc1O	7	14	101*	-2	30
CC(=O)N1CCc2c(sc(NC(=O)C3CC3)c2-c2nc3ccccc3s2)C1	0	51*	-3	-4	-8
O=C(COc1ccc(Cl)cc1Cl)NC(=O)N1CCCCC1	-3	4	-8	32*	-13
O=C(COC(=O)c1n[nH]c2ccccc12)Nc1cccc(S(=O)(=O)N2CCOCC2)c1	11	0	65*	-11	-20
COc1ccc(Cl)cc1N1C(=O)CC(Sc2ccccc2N)C1=O (stereo unspecified)	-2	4	-7	16	1
O=C(CN1CCN(c2ccccn2)CC1)Nc1ccc(Oc2ccccc2)cc1	27	56*	2	-15	-7
CCC(C)(C)n1nnnc1C(c1cc2ccc(OC)cc2[nH]c1=O)N1CCN(C2CCCCC2)CC1 (stereo unspecified)	7	-3	31	-5	57*
CC(/C=N/NC(=O)c1cc(-c2cccn2C)n[nH]1)=C\c1ccccc1	53*	36	21	-7	57*
CNC(=O)CCN(Cc1ccco1)S(=O)(=O)c1ccc(OC)c(OC)c1	-1	20	24	-2	16
Cc1cc(OCC(=O)Nc2ccc(S(=O)(=O)NC3=NCCCCC3)cc2)c(C(C)C)cc1Cl	-3	5	-5	-12	3
Cc1nnc(NC(=O)CSc2ncc(-c3ccccc3)[nH]2)s1	-4	3	-7	-10	-2
CCOC(=O)C1=C(C)OC(N)=C(C#N)C1c1cc2c(cc1[N+](=O)[O-])OCO2 (stereo unspecified)	-2	7	74*	-38	-1
CC(SC1=NCCS1)C(=O)Nc1nnc(-c2ccc(Cl)cc2)s1 (stereo unspecified)	-6	-2	-1	-18	-4
COc1ccccc1NC(=O)c1cc(S(=O)(=O)N2CCOCC2)ccc1Cl	0	10	-5	29*	-15
O=C(NCc1nnc(SCC(=O)N2CCCc3ccccc32)o1)c1c(F)cccc1Cl	-3	5	11	-38	-4
CCc1ccccc1NC(=S)N=Nc1c(O)n(C)c2ccc(S(=O)(=O)N3CCOCC3)cc12	9	14	12	-11	-24
CC(C)c1ccc(NNC(=O)C2CCC2)cc1	-4	12	5	-12	-2
COc1cc(N2CCCC2)c(OC)cc1/C=C(/C#N)c1ccc(Br)cc1	8	5	10	5	50*
SMILES	FXIa inh	FXIIa inh	Thrombin inh	Furin inh	KLK5 inh
O=S(=O)(CCNCc1cccs1)c1ccc(Cl)cc1	-4	-1	-7	-4	50*
CC(CCc1ccccc1)NC(=O)Cc1ccccc1 (stereo unspecified)	-7	4	-10	-20	-5
COc1ccc(NC(=O)CSc2nncn2C)cc1OC	5	14	7	27*	-7
O=C(Cc1cccs1)Nc1nnc(CCc2ccccc2)s1	41*	15	54*	19	43*
COC(=O)c1c(C)nn(-c2ccccc2)c1N	5	5	-4	0	-5
O=C(N/N=C/c1cccc([N+](=O)[O-])c1)C1COc2ccccc2O1 (stereo unspecified)	11	9	4	-7	-14
CC(C)NC(=O)c1ccc(C(C)C)cc1	-1	7	78*	-25	5
